Our source for the Ki and Kd values is ChEMBL document CHEMBL1131287, “Design, synthesis, and biological activities of potent and selective somatostatin analogues incorporating novel peptoid residues” (J Med Chem, 1998).

A word on the pKi: it is −log10 of the Ki, conventionally taken in molar units. One may read the pKd as −log10 of the Kd, conventionally taken in molar units. High values mean a low Kd, low ones a high Kd.

What all share (format): cell-based
Assay [1] concerns the target T1, Somatostatin receptor type 3 (Homo sapiens, UniProt P32745). Put plainly: In vitro inhibition of radioligand binding to human somatostatin receptor (hsst3) expressed in CHO-K1 cells. An outline of the steps: (§1)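 Membranes from CHO-K1 clones stably expressing the hsst subtype (pCMV, G418-selected), washed in 50 mM Tris-HCl. Stopped by PEI-treated GF/C filtration. Specific binding was defined against 1000 nM SRIF-14.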

In assay [2] the target is T2, Somatostatin receptor type 4 (Homo sapiens, UniProt P31391). Description: In vitro inhibition of radioligand binding to human somatostatin receptor (hsst4) expressed in CHO-K1 cells. A digest of the protocol: as §1
Assay [3] addresses T2, Somatostatin receptor type 4. Description: In vitro inhibition of radioligand binding to human somatostatin receptor (hsst4) expressed in CHO cells. An outline of the steps: (§2)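 Competition binding on cell or membrane homogenates in 10 mM HEPES pH 7.5 with 0.5% BSA, 5 mM MgCl2 and 5 μg/mL bacitracin, 1 h at room temperature. Nonspecific binding with 1 μM SRIF14. Gamma counting, triplicates, nonlinear regression, reported as pKD.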

In assay [4] the target is T3, Somatostatin receptor type 5 (Homo sapiens, UniProt P35346). Put plainly: In vitro inhibition of radioligand binding to human Somatostatin receptor type 5 expressed in CHO-K1 cells. A digest of the protocol: as §1
Assay [5] deals with T1, Somatostatin receptor type 3. Description: In vitro inhibition of radioligand binding to human somatostatin receptor (hsst3) expressed in CHO cells. An outline of the steps:
as §2

For assay [6], the target named is T4, Somatostatin receptor type 1 (Homo sapiens, UniProt P30872). Put plainly: In vitro inhibition of radioligand binding to human somatostatin receptor (hsst1) expressed in hSF6 cells. A digest of the protocol: as §2
Assay [7] has as its target T5, Somatostatin receptor type 2 (Homo sapiens, UniProt P30874). Put plainly: In vitro inhibition of radioligand binding to human somatostatin receptor (hsst2) expressed in CHO-K1 cells. A digest of the protocol: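 hsst2 stably expressed in CHO-K1 cells; washed membranes were used. Radioligand was 0.05 nM [125I]MK-678, incubated 90 min at 25 °C in 50 mM HEPES pH 7.4 buffer with BSA, MgCl2 and protease inhibitors. Filtered on PEI-soaked GF/C filters. Specific binding was defined against 1000 nM MK-678.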

Assay [8] concerns the target T4, Somatostatin receptor type 1. Put plainly: In vitro inhibition of radioligand binding to human somatostatin receptor (hsst1) expressed in CHO-K1 cells. An outline of the steps:
as §1

Assay [9] addresses T5, Somatostatin receptor type 2. Put plainly: In vitro inhibition of radioligand binding to human somatostatin receptor (hsst2) expressed in CHO cells. A digest of the protocol: as §2
Assay [10] addresses T3, Somatostatin receptor type 5. Description: In vitro inhibition of radioligand binding to human Somatostatin receptor type 5 expressed in CCL-39 cells. An outline of the steps: as §2

pKd, pKi: −log10 of the molar value. Square brackets hold non-standard residues; d marks the D form. Peptide text beside a SMILES is read from it.

T4 sequence (P30872 whole entry): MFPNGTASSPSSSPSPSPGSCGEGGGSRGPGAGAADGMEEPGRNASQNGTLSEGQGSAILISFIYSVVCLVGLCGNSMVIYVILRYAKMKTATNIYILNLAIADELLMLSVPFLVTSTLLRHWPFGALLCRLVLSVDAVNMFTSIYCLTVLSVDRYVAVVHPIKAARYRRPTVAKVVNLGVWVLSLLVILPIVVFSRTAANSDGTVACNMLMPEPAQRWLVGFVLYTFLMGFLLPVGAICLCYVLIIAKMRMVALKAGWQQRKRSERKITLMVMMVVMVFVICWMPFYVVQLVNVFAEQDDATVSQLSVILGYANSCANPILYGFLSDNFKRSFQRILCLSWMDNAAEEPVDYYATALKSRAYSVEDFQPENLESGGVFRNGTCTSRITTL
T5 sequence (P30874 whole entry): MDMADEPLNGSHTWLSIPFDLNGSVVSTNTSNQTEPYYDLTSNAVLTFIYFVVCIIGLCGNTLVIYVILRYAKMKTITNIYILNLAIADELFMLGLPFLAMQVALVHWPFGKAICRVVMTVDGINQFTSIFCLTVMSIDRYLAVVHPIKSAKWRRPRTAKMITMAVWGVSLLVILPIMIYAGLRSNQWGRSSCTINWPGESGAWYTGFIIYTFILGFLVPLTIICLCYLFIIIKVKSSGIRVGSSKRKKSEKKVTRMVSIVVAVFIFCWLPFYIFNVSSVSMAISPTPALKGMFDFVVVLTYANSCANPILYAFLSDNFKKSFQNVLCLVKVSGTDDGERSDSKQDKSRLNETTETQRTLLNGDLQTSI
T1 sequence (P32745 whole entry): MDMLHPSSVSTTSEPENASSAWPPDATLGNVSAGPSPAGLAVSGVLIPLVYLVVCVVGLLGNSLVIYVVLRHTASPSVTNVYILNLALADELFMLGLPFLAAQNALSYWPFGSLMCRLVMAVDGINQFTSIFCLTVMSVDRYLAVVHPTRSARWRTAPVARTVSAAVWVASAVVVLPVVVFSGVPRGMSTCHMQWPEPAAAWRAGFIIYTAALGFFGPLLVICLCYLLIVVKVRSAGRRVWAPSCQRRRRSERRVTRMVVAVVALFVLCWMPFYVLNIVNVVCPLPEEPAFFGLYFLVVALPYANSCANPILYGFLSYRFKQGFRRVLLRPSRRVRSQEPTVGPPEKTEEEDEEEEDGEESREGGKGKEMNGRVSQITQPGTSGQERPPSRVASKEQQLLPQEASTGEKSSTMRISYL
T2 sequence (P31391 whole entry): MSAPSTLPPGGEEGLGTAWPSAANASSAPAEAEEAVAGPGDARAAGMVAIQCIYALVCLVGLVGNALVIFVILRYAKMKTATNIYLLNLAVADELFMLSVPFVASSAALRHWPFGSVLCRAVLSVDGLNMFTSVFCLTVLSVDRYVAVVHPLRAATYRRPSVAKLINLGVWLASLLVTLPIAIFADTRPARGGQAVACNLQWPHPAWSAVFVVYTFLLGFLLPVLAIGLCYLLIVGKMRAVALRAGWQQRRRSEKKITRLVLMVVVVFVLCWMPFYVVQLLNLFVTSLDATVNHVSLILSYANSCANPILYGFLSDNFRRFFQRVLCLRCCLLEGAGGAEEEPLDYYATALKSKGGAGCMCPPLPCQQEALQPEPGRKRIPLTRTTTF
T3 sequence (P35346 whole entry): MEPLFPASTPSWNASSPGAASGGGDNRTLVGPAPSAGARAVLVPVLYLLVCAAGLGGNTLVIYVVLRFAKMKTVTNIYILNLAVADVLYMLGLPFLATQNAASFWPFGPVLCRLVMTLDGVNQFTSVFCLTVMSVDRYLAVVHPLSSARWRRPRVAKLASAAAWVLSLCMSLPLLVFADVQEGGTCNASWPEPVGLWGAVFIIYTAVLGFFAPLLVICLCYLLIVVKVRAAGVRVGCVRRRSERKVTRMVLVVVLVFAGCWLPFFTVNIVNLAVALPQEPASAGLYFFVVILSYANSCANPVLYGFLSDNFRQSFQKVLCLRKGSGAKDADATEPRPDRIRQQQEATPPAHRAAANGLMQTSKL

As for `C[C@H](c1ccccc1)N1CC(=O)N[C@@H](Cc2ccccc2)C(=O)N[C@H](Cc2c[nH]c3ccccc23)C(=O)N[C@@H](CCCCN)C(=O)N[C@@H]([C@@H](C)O)C(=O)N[C@@H](Cc2ccccc2)C1=O`, the pKi in assay [1] (cho-k1) is 6.37; in [2] (cho-k1), less than 6.00; in assay [4] (cho-k1), 7.47; in [7] (cho-k1), 8.63; in assay [8] (cho-k1) it was less than 6.00. Besides, the pKd was 5.38 in assay [3] (cho); 6.39 in [5] (cho); 5.45 in assay [6]; 8.69 in assay [9] (cho); 6.54 in [10] (ccl-39).
In the case of `C[C@@H](O)[C@@H]1NC(=O)[C@H](CCCCN)NC(=O)[C@@H](Cc2c[nH]c3ccccc23)NC(=O)[C@H](Cc2ccccc2)NC(=O)[C@@H]2CCCN2C(=O)[C@H](Cc2ccccc2)NC1=O` (cyclo(PF[dW]KTF)), the pKi is 6.89 in [1]; less than 6.00 in assay [2]; 7.60 in [4]; 8.29 in [7]; less than 6.00 in assay [8]. The pKd in assay [3] is 5.05; in assay [5], 6.28; in assay [6], 5.34; in [9], 9.12; in assay [10], 8.12.
For `C[C@@H](O)[C@@H]1NC(=O)[C@H](CCCCN)NC(=O)[C@@H](Cc2c[nH]c3ccccc23)NC(=O)[C@H](Cc2ccccc2)NC(=O)CN([C@@H](C)c2ccccc2)C(=O)[C@H](Cc2ccccc2)NC1=O`, the pKi in assay [1] (cho-k1) was 6.10; in assay [2] (cho-k1), 6.01; in [4] (cho-k1), 7.06; in assay [7] (cho-k1) it was 7.53; in assay [8] (cho-k1), less than 6.00. For the same compound, the pKd was 5.58 in assay [3] (cho); 6.47 in assay [5] (cho); 4.88 in assay [6]; 8.21 in [9] (cho); 6.94 in assay [10] (ccl-39).
Consider `C[C@@H](O)[C@@H]1NC(=O)[C@H](CCCCN)NC(=O)[C@@H](Cc2c[nH]c3ccccc23)NC(=O)[C@H](Cc2ccccc2)NC(=O)CN(Cc2ccccc2)C(=O)[C@H](Cc2ccccc2)NC1=O`, for which the pKi is 6.60 in assay [1] (cho-k1); less than 6.00 in [2] (cho-k1); 7.00 in assay [4] (cho-k1); 8.16 in [7] (cho-k1); less than 6.00 in assay [8] (cho-k1). Further, the pKd is 5.33 in [3] (cho); 6.55 in assay [5] (cho); 5.15 in assay [6]; 8.53 in assay [9] (cho); 7.16 in assay [10] (ccl-39).
